Four compounds from paper PMC9393086 (Thrombosis and Haemostasis, 2022) can be followed below.

Assay [1] deals with washed human platelets. Kind of assay: Light transmission platelet aggregation. The format is cell-based. Particulars: for effect on platelet aggregation induced by 10 µM katacine: pretreatment 5 min, PRT-060318 1 µM, PP2 20 µM. In a few lines: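 Platelets came from citrated blood of healthy donors free of antiplatelet drugs for 14 days. They were washed from PRP with 0.2 µg/mL prostacyclin, resuspended in modified Tyrode's buffer pH 7.3 and rested 30 min at RT. Platelets (2 × 10^8/mL) were stirred at 1,200 rpm at 37°C and stimulated with test compound (1–30 µM). Pretreatment was 5 min at 37°C with PP2 20 µM, PRT-060318 1 µM, AYP1 10 µg/mL or 0.1% DMSO. Read-out was light transmission; three independent experiments, mean + SD.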

Assay [2] concerns the target podoplanin–CLEC-2 interaction (Homo sapiens, UniProt Q9P126). Nature of the assay: ALPHA screen podoplanin–CLEC-2 interaction assay. The format is binding. In a few lines: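 Biotinylated human podoplanin–rabbit Fc (50 nM) plus human CLEC-2 extracellular domain (Ser55–Pro229)–6xHis (250 nM), both expressed in HEK293T and purified, incubated with test compound (vehicle 0.1% v/v DMSO) 30 min at 4°C. Then 40 µg/mL streptavidin donor beads, 30 min at RT in the dark, then 40 µg/mL nickel acceptor beads, 60 min at RT in the dark. ALPHA signal read; false positives excluded by TruHits counter-screen; IC50 from concentration series.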

Assay [3] relates to Syk Y525/526. Nature of the assay: Phospho-specific immunoblot of platelet lysates, Syk. The format is cell-based, human. Particulars: katacine 10 µM, rhodocytin 100 nM; 5 min; 9 µM eptifibatide.
The test system of assay [4] is LAT Y200. Kind of assay: Phospho-specific immunoblot of platelet lysates, LAT. The class given is cell-based, human. The note with it: katacine 10 µM, rhodocytin 100 nM; 5 min; 9 µM eptifibatide.
The test system of assay [5] is CLEC-2. Kind of assay: Immunoprecipitation of CLEC-2 and 4G10 western blot. The format is cell-based, human. The note with it: katacine 10 µM, rhodocytin 100 nM. In a few lines: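 Platelets (4 × 10^8/mL, 9 µM eptifibatide) were stimulated 5 min at 37°C, stirring at 1,200 rpm, with test compound, rhodocytin or vehicle. Lysis was in NP-40 buffer with protease inhibitors and orthovanadate, pH 7.5. Lysates were precleared on Sepharose, then incubated 30 min with 2 µg anti-CLEC-2 antibody AYP1 and captured for 60 min. Immunoprecipitates were blotted with 4G10; signal was expressed as fold over vehicle.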

Assay [6] deals with FcR γ-chain. Kind of assay: FcR γ-chain phosphorylation, western blot of whole cell lysate. Particulars: katacine 10 µM, CRP 3 µg/mL. The format is cell-based, human.
The test system of assay [7] is mouse washed platelets. Nature of the assay: Mouse platelet aggregation. The format is cell-based. The note with it: katacine 10 µM; 2x10^8 platelets/mL.
Assay [8] has as its system mouse platelet lysates. Nature of the assay: Protein tyrosine phosphorylation in mouse platelet lysates. The note with it: katacine 10 µM; 4x10^8 platelets/mL. The format is cell-based.

Sequence of podoplanin–CLEC-2 interaction (Q9P126 55-229): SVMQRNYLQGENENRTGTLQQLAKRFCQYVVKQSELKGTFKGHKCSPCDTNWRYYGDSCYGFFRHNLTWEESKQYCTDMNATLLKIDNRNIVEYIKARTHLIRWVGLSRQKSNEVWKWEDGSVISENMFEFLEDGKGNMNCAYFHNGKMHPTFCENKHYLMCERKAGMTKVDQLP

Take `CC(C)(C)n1nc(-c2ccc(Cl)cc2)c2c(N)ncnc21` [PP2, reference compound]: the “effect on platelet aggregation induced by 10 µM katacine” value in assay [1] is “completely blocked”.
Take `O=C(O)c1cc(O)c2c(c1)[C@H]([C@H]1c3cc(C(=O)O)cc(O)c3C(=O)c3c(O[C@@H]4O[C@H](CO)[C@@H](O)[C@H](O)[C@H]4O)cccc31)c1cccc(O[C@@H]3O[C@H](CO)[C@@H](O)[C@H](O)[C@H]3O)c1C2=O` [sennoside A, Sennoside A]: the midpoint of inhibition in assay [2], the IC50, lay at 1.3 µM. Besides, the “effect on platelet aggregation” value in assay [1] (10 and 30 µM, data not shown) is reported as “no effect”. For the same compound, the “effect on the platelet aggregation response to rhodocytin” value in assay [1] (10 and 30 µM, rhodocytin 100 nM, data not shown) is “no effect”.
For `Oc1cc(O)c2c(c1)O[C@H](c1cc(O)c(O)c(O)c1)[C@H](O)[C@H]2c1c(O)cc(O)c2c1O[C@H](c1cc(O)c(O)c(O)c1)[C@H](O)[C@H]2c1c(O)cc(O)c2c1O[C@H](c1cc(O)c(O)c(O)c1)[C@H](O)C2` [katacine, Katacine], in assay [2], it took 2.7 µM to reach half-maximal inhibition (IC50). Besides, the “platelet aggregation, concentration–response” value in assay [1] (at 5 μM and below) is on record as “no response”; in assay [1] (at 10 and 30 μM), “maximal aggregation”. In addition, the platelet aggregation in assay [1] (katacine 10 µM, washed platelets 2 × 10^8/mL) is 77.7 ± 9%. The “increase in phosphorylation of Syk Y525/526 relative to vehicle” value in assay [3] came out at 4.5 ± 0.9 fold. Further, the “increase in phosphorylation of LAT Y200 relative to vehicle” value in assay [4] amounted to 18.8 ± 5.9 fold. In addition, the “increase in phosphorylation levels of CLEC-2 relative to vehicle” value in assay [5] is recorded as 6.6 ± 4.6 fold. Besides, the “phosphorylation of FcR γ-chain” value in assay [6] is given as “did not stimulate an increase”. In assay [7], the “platelet aggregation in mouse platelets” value is “did not observe platelet aggregation”. Further, the “protein tyrosine phosphorylation in mouse platelets” value in assay [8] was “did not observe”.
Turning to `Cc1cccc(Nc2nc(N[C@@H]3CCCC[C@@H]3N)ncc2C(N)=O)c1` [PRT-060318, reference compound], in assay [1], the “effect on platelet aggregation induced by 10 µM katacine” value is listed as “completely blocked”.
